# Screening results deposited in PubChem BioAssay by The Scripps Research Institute Molecular Screening Center.
# Hits are enriched below; roughly 4.6% of the tested compounds scored in any of these assays.
# TAAR1 ag: human TAAR1 agonists, primary screen, Fluo-8 calcium fluorescence, CHO RD-HGA16 cells | activation, % at 3 µM | 0.99% of 360,000 active | vehicle wells 0%, saturating PEA agonist 100%;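 active = activation above the mean activation of all test compounds in the run plus 3 SD, cut at about 38% in these data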
# Target sequence (Q96RJ0 whole entry, looked up): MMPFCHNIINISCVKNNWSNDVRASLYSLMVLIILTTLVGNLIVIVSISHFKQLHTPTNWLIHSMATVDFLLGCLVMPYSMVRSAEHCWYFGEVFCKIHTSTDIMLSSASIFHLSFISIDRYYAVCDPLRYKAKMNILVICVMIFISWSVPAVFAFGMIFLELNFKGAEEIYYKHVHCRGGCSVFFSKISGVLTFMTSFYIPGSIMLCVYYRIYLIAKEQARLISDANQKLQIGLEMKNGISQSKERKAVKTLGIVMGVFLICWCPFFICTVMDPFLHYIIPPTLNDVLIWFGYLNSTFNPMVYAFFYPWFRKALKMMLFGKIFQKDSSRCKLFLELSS
#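 Repeats: no replicates (n 1) | Material: CHO-derived RD-HGA16 cells with stable Gα16 and human TAAR1 | Technique: Kinetic Fluo-8 calcium fluorescence | Schedule: 17-24 h seeding, 75 min 37 °C dye, 30 min RT | Evaluation: % activation from peak over basal fluorescence ratio, DMSO-to-PEA scaled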
# GPR7 antagonist: GPR7 receptor antagonists, primary screen, cell-based, fluorescence, single concentration | GPR7-expressing cells, fluorescence antagonist assay | 1.1% of 290,000 active | Neuropeptides B/W receptor type 1 (Homo sapiens), P48145 | AID 1861, 2009 | inhibition, % at 4.4 µM; in the data active = inhibition above about 16%, passing the limit was not always enough;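 also: cells stimulated with the agonist NPW; 0% = agonist with vehicle and 100% = vehicle without agonist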
# Target sequence (P48145 whole entry, looked up): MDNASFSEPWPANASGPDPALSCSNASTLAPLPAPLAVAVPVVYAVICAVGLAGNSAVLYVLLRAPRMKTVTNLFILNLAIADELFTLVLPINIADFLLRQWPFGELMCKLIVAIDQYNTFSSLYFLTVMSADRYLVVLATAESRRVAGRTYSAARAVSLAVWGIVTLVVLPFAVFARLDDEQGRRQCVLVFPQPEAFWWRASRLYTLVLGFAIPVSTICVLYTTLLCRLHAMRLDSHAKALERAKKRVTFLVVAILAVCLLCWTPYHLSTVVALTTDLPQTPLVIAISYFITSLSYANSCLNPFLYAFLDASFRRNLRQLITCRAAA
# CHO parental Ca: ATP-evoked calcium signal inhibitors, parental CHO, primary screen, counter-screen for OX1R antagonist project, cell-based, fluorescence, Fluo-8 calcium dye; parental CHO-K1, ATP-induced calcium, Fluo-8 fluorescence; inhibition, % at 5.6 µM; 0.63% of 330,000 active; AID 463079, 2010;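 active = inhibition above that plate's mean sample inhibition plus 3 SD, cut at about 26% in these data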;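 also: 0% = ATP-challenged DMSO wells and 100% = DMSO wells without ATP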
#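 Assay system: untransfected parental CHO cell line. Also added: ATP agonist challenge. Dosing: one dose, 5.6 µM nominal. Measured by: Fluo-8 fluorescence. Read-out: % inhibition. Benchmarks: ATP wells versus no-ATP DMSO wells. Repeats: no replicates.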
# OX1R antag-1: OX1R (HCRTR1) antagonists, primary screen, fluorescence, CHO/OX1R cells, Fluo-8 calcium, orexin A; 0.43% of 330,000 active; Orexin/Hypocretin receptor type 1 (Homo sapiens), O43613; Fluo-8 calcium fluorescence; inhibition, % at 5 µM;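 active = inhibition above its plate's threshold, mean inhibition of all tested compounds on the plate plus 3 SD, cut at about 37% in these data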;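 also: 0% = orexin A challenge wells and 100% = SB-334867-A antagonist wells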
# OX1R antag-2: antagonists of human orexin 1 receptor (OX1R). Orexin/Hypocretin receptor type 1 (Homo sapiens), O43613. inhibition, % at 6.6 µM. OX1R-expressing cells, FRET antagonist read-out. 1.8% of 330,000 active; in the data active = inhibition mostly above about 38%, no sharp cut-off; inactive = mostly below about 40%;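 also: 0% = agonist challenge alone and 100% = reference antagonist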
# TAAR1 antagonist: human TAAR1 antagonists, primary screen, Fluo-8 calcium fluorescence, CHO RD-HGA16 cells | Trace amine-associated receptor 1 (Homo sapiens), Q96RJ0 | antagonist | inhibition, % at 3 µM | 1.5% of 360,000 active;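 active = inhibition above a per-plate cutoff, the mean inhibition of test compounds on that plate plus 3 SD, cut at about 49% in these data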;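 also: 0% = DMSO plus EC80 beta-PEA response and 100% = DMSO alone without agonist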
#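 Test system – hTAAR1-expressing CHO RD-HGA16 cells, Gα16-coupled · Also added – β-PEA at EC80 concentration, post-compound challenge · Compound – 3 µM, single point · Incubation – dye loading 75 min at 37 °C, then 30 min room temperature · Measured by – Fluo-8 intracellular calcium dye fluorescence, real-time kinetic reads · Benchmarks – vehicle and agonist controls · Replicates – singlicate, one well per test compound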
# GPR7 antag cf: GPR7 receptor antagonists, confirmation, cell-based, fluorescence, single concentration; inhibition, % at 4.4 µM; AID 1952, 2009; 52% of 2,400 active; shares compounds with GPR7 antagonist; GPR7-expressing cells, calcium fluorescence antagonist mode; in the data active = inhibition above about 24%;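 also: stimulated with the GPR7 agonist NPW; 0% = agonist plus vehicle and 100% = vehicle alone without agonist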
# MCHR1 antagonist: MCHR1 antagonists in cells, counter-screen for GPR7 antagonist project, cell-based, fluorescence, human; shares compounds with GPR7 antagonist; MCHR1-expressing cells, fluorescence antagonist assay; inhibition, % at 4.4 µM; 62% of 2,400 active; in the data active = inhibition above about 22%;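 also: 0% = vehicle with agonist and 100% = vehicle without agonist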
# An asterisk follows results filed as active; . = no result given.
SMILES,TAAR1 ag,GPR7 antagonist,CHO parental Ca,OX1R antag-1,OX1R antag-2,TAAR1 antagonist,GPR7 antag cf,MCHR1 antagonist
COc1ccc(OC)c(Nc2cc(C)c3ccccc3n2)c1,-3.3,21.2,-27.9,-21.7,11.0,10.6,.,.
Cn1c(=O)oc2cc(S(=O)(=O)N3CCN(c4ccccc4F)CC3)ccc21,3.4,4.6,2.7,4.7,10.4,-11.1,.,.
Cc1cc(SCc2ccc([N+](=O)[O-])cc2)nc(=O)[nH]1,0.5,26.2*,-12.2,10.1,17.4,-2.6,4.0,3.6
Cc1cc2oc(=O)cc(CNc3ccccc3F)c2cc1O,3.6,38.0*,3.6,-19.7,14.7,6.1,44.1*,68.1*
Cc1ccc(-c2nc3ccccc3[nH]2)cc1NC(=O)c1ccc2c(c1)OCO2,17.3,7.8,-16.6,-13.6,9.9,6.4,.,.
COc1cccc(C(c2nnnn2Cc2ccco2)N2CCN(c3cccc(C)c3C)CC2)c1OC (centres undefined),6.3,22.5*,-18.6,-5.0,20.7,21.1,13.8,60.4*
Cc1ccc(OCC(=O)Nc2cccc(C)n2)c(C)c1,7.0,-8.6,-14.3,-96.4,11.5,0.3,.,.
O=c1[nH]c2cc3c(cc2cc1CN(Cc1ccco1)C(=S)NCCCN1CCOCC1)OCCO3,-0.5,99.7*,-14.9,-39.6,5.8,11.3,4.2,-3.4
OC(CNCc1ccco1)Cn1c2ccccc2c2ccccc21 (centres undefined),20.1,21.2*,10.0,3.5,9.9,-11.0,18.6,14.4
COc1ccc(S(=O)(=O)N(C)C)cc1NC(=O)C1CCN(c2ncnc3sc(C)c(C)c23)CC1,11.1,.,.,.,.,21.6,.,.
O=C(NCCN1CCOCC1)c1cc(Br)ccc1Cl,10.5,29.1*,-3.0,-0.7,3.0,-13.3,-11.7,11.6
Cc1ccc(S(=O)(=O)N(c2cccc(C(F)(F)F)c2)C2C=CS(=O)(=O)C2)cc1 (centres undefined),7.9,23.2*,-6.3,-9.9,-0.3,4.5,12.2,-5.5
O=C1ON(Cc2ccccc2)C(c2ccccc2)N1c1ccccc1 (centres undefined),-0.3,.,.,.,.,19.7,.,.
CN1CCCN(C(=O)c2cc(-c3ccc(Cl)c(Cl)c3Cl)nc3ccccc23)CC1,2.9,21.2*,-10.0,-11.1,13.9,1.4,31.4*,39.2*
CC(=O)C[C@H](O)CC(=O)[C@@H]1OC(=O)CCCCCc2ccccc21,-0.5,.,-9.9,-9.7,3.4,-5.8,.,.
CCn1c(CNC(=O)c2ccco2)nnc1SCC(=O)Nc1cc(F)ccc1C,2.0,-7.8,-8.4,-23.1,3.2,-6.4,.,.
Cc1cccc(C)c1NC(=O)C(c1ccc(C(F)(F)F)cc1)n1c(=O)c(-c2cc3ccccc3[nH]2)nc2ccccc21 (centres undefined),-0.5,.,.,.,.,-20.8,.,.
O=C(COC(=O)/C=C/c1ccc(Cl)cc1)NCCc1ccccc1,7.4,21.3*,4.1,-15.8,0.1,-7.8,-0.9,-0.8
Cc1nc2ccc(S(=O)(=O)Nc3ccccc3C)cc2s1,.,25.2*,-16.9,-11.7,15.8,.,9.0,35.0*
CS(=O)(=O)N(CC(=O)Nc1ccc(F)c(F)c1)c1cccc([N+](=O)[O-])c1,3.8,32.2*,-8.0,-16.9,13.9,7.0,22.1,16.7
CC(NC(=O)Cc1cccc(C(F)(F)F)c1)c1ccc(F)cc1 (centres undefined),4.6,26.5*,-5.4,-18.9,11.3,4.6,7.2,14.6
CCOc1ccc(NC(=O)c2ccc3c(c2)CCN3S(C)(=O)=O)cc1,11.7,-14.8,-7.3,-16.0,29.0,29.8,.,.
CCn1c(C)nc2cc(N)ccc21,1.0,27.3*,-8.6,-14.5,23.7,-6.8,-10.2,1.0
COCc1cc(N2CCN(C(=O)OC(C)(C)C)C[C@@H]2C)ccc1N1CC[C@@H](O)C1,1.7,.,.,.,.,-2.5,.,.
COC(=O)C1=C(C)Nc2nc(SCc3ccccc3)[nH]c(=O)c2C1c1cccs1 (centres undefined),1.3,33.4*,5.2,19.8,33.5,-6.5,17.2,34.0*
SMILES,TAAR1 ag,GPR7 antagonist,CHO parental Ca,OX1R antag-1,OX1R antag-2,TAAR1 antagonist,GPR7 antag cf,MCHR1 antagonist
Cc1cc(C)nc(N2CCN(C(=O)CCC(=O)Nc3nnc(C(C)C)s3)CC2)n1,8.0,-2.2,-13.5,-29.8,3.3,5.6,.,.
Cc1ccc(NC(=O)CSCC(=O)N2CCCc3ccccc32)cc1,0.4,.,-8.9,-22.4,14.0,-5.9,.,.
c1ccc(Nc2nnc(-c3cccnc3)s2)cc1,1.1,41.1*,11.1,-19.9,3.0,1.3,-0.9,13.8
CN(CC(=O)Nc1ccccc1Cl)C1CCS(=O)(=O)C1 (centres undefined),3.8,.,-0.4,-23.1,4.2,-0.2,.,.
CCC(=O)N1CCc2cc(S(=O)(=O)N(CC)c3cccc(C)c3)ccc21,9.4,-9.1,-9.2,-12.9,7.2,16.6,.,.
COC(=O)N(NC(=O)C(O)(c1ccccc1)c1ccccc1)c1ccccc1,9.7,26.0*,-5.6,1.7,15.5,-16.6,16.7,26.6*
O=S1(=O)CCSC[C@@H](CN2CCOCC2)N1,2.3,.,.,.,.,-5.3,.,.
COc1cccc(Nc2ncnc3ccc(Br)cc23)c1,0.7,.,.,.,.,-39.9,.,.
CC(C(=O)N1CCN(Cc2ccc3c(c2)OCO3)CC1)c1ccc([N+](=O)[O-])cc1 (centres undefined),11.6,27.2*,-19.6,-26.4,26.1,0.1,26.9*,27.5*
C[C@@H](C(=O)NC1CCCC1)N1C(=O)N2CCc3c([nH]c4ccccc34)[C@@]2(C)C1=O,6.7,25.7*,-1.8,-8.6,18.3,7.4,23.3,5.8
Cc1c(C(=O)N2CCN(C3CCS(=O)(=O)C3)CC2)oc2c(F)cccc12 (centres undefined),-2.7,.,5.4,7.7,16.2,6.4,.,.
Cc1ccc(-c2ocnc2C(=O)N2CCN(C(=O)c3cccs3)CC2)cc1,0.7,28.2*,-16.1,-10.4,21.7,-19.7,20.8,6.9
CCCCNC(=S)N(Cc1ccco1)Cc1cc2cc3c(cc2[nH]c1=O)OCCO3,1.2,-2.9,-14.3,-31.0,17.1,-18.3,.,.
O=C(NCc1ccccc1Cl)c1ccc(S(=O)(=O)Nc2cccc(C(F)(F)F)c2)cc1,34.1,24.3*,16.9,21.9,3.3,20.4,32.4*,46.2*
C=CCN=C1NC(c2ccccc2C(F)(F)F)C(C(=O)OC)=C(C)N1Cc1ccc(C(F)(F)F)cc1 (centres undefined),2.7,.,.,.,.,-3.1,.,.
c1ccc(Cn2nnnc2C(c2cccs2)N2CCc3ccccc3C2)cc1 (centres undefined),.,22.5*,-9.4,-4.0,4.8,.,-6.4,38.8*
